Assay results from publication PMC3423201 (Molecular cancer therapeutics, 2011).
Read-outs that look alike come from different tables or passages of the source.

Assays:
[1] = target: T1, AMACR-MBP (Homo sapiens, UniProt Q9UHK6); assay: Kinetic parameters; format: biochemical; conditions: 0.3 μM AMACR-MBP, 37°C, ± SEM
T1 sequence (Q9UHK6 1-382): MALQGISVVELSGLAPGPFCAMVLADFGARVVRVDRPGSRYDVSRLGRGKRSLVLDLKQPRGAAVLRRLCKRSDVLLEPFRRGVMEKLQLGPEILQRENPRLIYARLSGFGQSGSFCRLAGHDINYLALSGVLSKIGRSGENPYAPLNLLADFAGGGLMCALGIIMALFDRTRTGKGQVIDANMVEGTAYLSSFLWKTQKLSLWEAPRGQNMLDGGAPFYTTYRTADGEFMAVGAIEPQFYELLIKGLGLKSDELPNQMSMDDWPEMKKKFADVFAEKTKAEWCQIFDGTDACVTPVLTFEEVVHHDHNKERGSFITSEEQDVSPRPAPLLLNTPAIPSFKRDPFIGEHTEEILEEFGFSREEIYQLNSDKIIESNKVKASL
Procedure, shortened: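 Reactions of 185 μL held 0.3 μM AMACR-MBP in Na/K/Pi pH 7.25 with BSA at 37°C. [2,3-3H]Pri-CoA was used at 1–400 μM (twelve levels), all at 60 Ci/mol, and reactions were started with enzyme. Aliquots of 20 μL were taken at 0–900 s and quenched in 2 M HCl, with no-enzyme backgrounds at each time point. Aliquots were processed by SPE/scintillation, DPM were converted to rates, and rates were fitted directly to Michaelis-Menten.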

[2] = target: T1, AMACR-MBP; assay: High-throughput screen for AMACR inhibitors; format: biochemical; conditions: for inhibition at 100 µM: read-out: inhibition (decrease of fractional activity) in HTS
Procedure, shortened: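 Recombinant AMACR-MBP was expressed in E. coli TB1, purified on a maltose column and dialysed into 100 mM Na/K/Pi pH 7.25. Enzyme (0.3 μM) was incubated with 100 μM test compound (1% DMSO) and 150 μM [2,3-3H]Pri-CoA (60 Ci/mol) in buffer with 0.125 mg/mL BSA for 30 min at 37°C. Reactions were acid-quenched, neutralised and passed through C18 SPE, and released 3H2O was scintillation-counted. Fractional activity was calculated against each row's no-inhibitor control after no-enzyme background subtraction; <0.8 was flagged as a hit.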

[3] = target: T1, AMACR-MBP; assay: Kitz-Wilson analysis of time-dependent inactivation; format: biochemical; conditions: for KI (inactivation): 37°C, Kitz-Wilson transformation
Procedure, shortened: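 Inactivation mixtures at 37°C contained test compound at a series of concentrations and 5 μM AMACR-MBP, started with enzyme. At timed points from zero, 2 μL was diluted 50-fold into buffer with 150 μM [2,3-3H]Pri-CoA (100 nM final enzyme) and reacted for 30 min, then SPE/scintillation. Activity remaining was expressed versus time-matched no-inhibitor controls. T1/2 was regressed against 1/[I], giving kinact = ln2/y-intercept and KI(inact) = −1/x-intercept.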

[4] = test system: WPMY1; assay: In-vitro LD50, alamarBlue viability, WPMY1; format: cell-based, human; conditions: WPMY1, 48 hours
Procedure, shortened: (§1)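 Cells were plated at 10,000 per well in triplicate and allowed to attach overnight. Medium was replaced with test compound (0–500 μM or 0–400 μM depending on compound) for 48 h. Cells were then incubated with alamarBlue for 4 h and fluorescence read at 544 ex/590 em. After media-only background subtraction, viability was expressed as a percent of the vehicle control. LD50 came from a 4-parameter variable-slope fit with the bottom constrained to zero.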

[5] = test system: PC3; assay: In-vitro LD50, alamarBlue viability, PC3; format: cell-based, human; conditions: PC3, 48 hours
Procedure, shortened: as §1

[6] = test system: LAPC4; assay: In-vitro LD50, alamarBlue viability, LAPC4; format: cell-based, human; conditions: LAPC4, 48 hours
Procedure, shortened: as §1

[7] = test system: LNCaP; assay: In-vitro LD50, alamarBlue viability, LNCaP; format: cell-based, human; conditions: 48 hours
Procedure, shortened: as §1

[8] = Mode of cell death; format: cell-based; conditions: Supplementary Figure S7
[9] = target: T2, AMACR (Homo sapiens, UniProt Q9UHK6); assay: Pre-incubation of AMACR with cysteine specific reagents, with or without ebselen; format: biochemical; conditions: 20 mM dithithreitol, 5 mM tributylphosphine, 15 mM iodoacetamide
T2 sequence (Q9UHK6 1-382): T1 sequence (Q9UHK6 1-382)

[10] = target: T1, AMACR-MBP; assay: AMACR inhibitor IC50 determination; format: biochemical
Procedure, shortened: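 Run as the plate screen (0.3 μM AMACR-MBP, 100 μM [2,3-3H]Pri-CoA, SPE and scintillation read-out), adding enzyme last. Test compound was dosed at 1–1000 μM, extended to 1–750 nM for selected compounds, from 100% DMSO stocks, giving 2–6% DMSO, in triplicate. Fractional activity was fitted by 3-parameter log(inhibitor)-response regression.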

[11] = test system: prostate cancer cell lines (LAPC4/LNCaP/PC3) compared to WPMY1; format: cell-based, human; conditions: highest vs lowest AMACR expressor
Procedure, shortened: as §1

[12] = target: T1, AMACR-MBP; assay: Effect of pre-incubation time on ebselen inhibition; format: biochemical
[13] = neuroprotective doses, 300 mg/day, oral; ref [44], [46]; cited from earlier work

Work on CC(C)CCCC(C)CCCC(C)CCCC(C)C(=O)SCCNC(=O)CCNC(=O)[C@H](O)C(C)(C)COP(=O)(O)OP(=O)(O)OC[C@H]1O[C@@H](n2cnc3c(N)ncnc32)[C@H](O)[C@@H]1OP(=O)(O)O (some centres unmarked) [[2,3-^3H] Pri-CoA, [2,3-^3H] pristanoyl coenzyme A] yielded a Km [1] of 85.6 ± 17.1 µM.

Nc1c(/N=N/c2ccc(-c3ccc(/N=N/c4cc(S(=O)(=O)O)c5ccccc5c4N)cc3)cc2)cc(S(=O)(=O)O)c2ccccc12 [Congo Red, congo red] gave an inhibition at 100 µM [2] of at least 20%.

With Cc1cc(O)c(-c2cc(O)c(C)cc2O)cc1O [DMPMB, 2-(2,5-dihydroxy-4-methylphenyl)-5-methyl benzene-1,4-diol] the mode of inhibition [3] was “irreversible inactivators”, the KI (inactivation) [3] was 24.3 µM and the LD50 [4] was 117.6 ± 1.011 µM. For the same compound, the LD50 [5] was 101.1 ± 1.034 µM, the LD50 [6] was 58.78 ± 1.058 µM and the LD50 [7] was 116.9 ± 1.033 µM. The “type of cell death induced” value [8] was “necrotic cell death”.

Work on [3H]C(CCC(C)CCCC(C)CCCC(C)C)C([3H])(C)C(=O)SCCNC(=O)CCNC(=O)[C@H](O)C(C)(C)COP(=O)(O)OP(=O)(O)OC[C@H]1O[C@@H](n2cnc3c(N)ncnc32)[C@H](O)[C@@H]1OP(=O)(O)O (some centres unmarked) [[2,3-^3H] Pri-CoA, [2,3-^3H] pristanoyl coenzyme A] yielded a Vmax [1] of 294.9 ± 21.10 pmol/min.

For CCCCP(CCCC)CCCC [TBP, tributylphosphine], the “effect of pre-incubation with cysteine specific reagent on AMACR-MBP activity” value (from here on “effect of pre-incubation”) [9] was “does not abrogate AMACR-MBP activity”.

For O=C1c2c(O)ccc(O)c2C(=O)c2c(NCCNCCO)ccc(NCCNCCO)c21 [mitoxantrone], the “inhibition of AMACR-MBP detected in library screen” value ([2]; 100 μM, both JHDL and NCI/DTP libraries) was “inhibition of AMACR-MBP”.

In the case of O[C@@H](CS)[C@@H](O)CS (racemic) [DTT, dithithreitol], the “effect of pre-incubation” value [9] is reported as “does not abrogate AMACR-MBP activity”.

Work on O=C1c2ccccc2[Se](=O)N1c1ccccc1 (centres unmarked) [ebselen oxide] yielded an IC50 ([10]; 100 μM [2,3-3H]Pri-CoA, 0.3 μM AMACR-MBP, enzyme initiated) of 0.8 µM.

In the case of CSc1nc(=S)c2[nH]c(=S)[nH]c2[nH]1 [MSDTP, 2-methylsulfanyl-7,9-dihydro-3H-purine-6,8-dithione], the mode of inhibition [3] is reported as “covalent inactivators”.

With O=c1c2ccccc2[se]n1-c1ccccc1 [ebselen] the inhibition at 100 µM [2] was at least 20%, the IC50 [10] was 2.79 µM and the mode of inhibition [3] was “irreversible inactivators”. The KI (inactivation) [3] was 24 µM, the LD50 [4] was 467.1 ± 1.017 µM and the LD50 [5] was 332.3 ± 1.015 µM. The LD50 [6] was 98.43 ± 1.038 µM, the LD50 [7] was 71.96 ± 1.106 µM and the “difference in LD50 between LNCaP and WPMY1” value [11] was 5 fold. The “type of cell death induced” value [8] was “necrotic cell death”, the “fractional activity of AMACR-MBP” value ([12]; no pre-incubation (enzyme initiated)) was ~ 50% and the “fractional activity of AMACR-MBP” value ([12]; pre-incubation time of ≥ 5 minutes (substrate initiated)) was “just above background”. The “tolerability in clinical trials” value [13] was “well tolerated”.

With NC(=O)CI [IAA, iodoacetamide] the “effect of pre-incubation” value [9] was “does not abrogate AMACR-MBP activity”.
